Test results taken from ChEMBL document CHEMBL3627607, “A Novel Pyrazolopyridine with in Vivo Activity in Plasmodium berghei- and Plasmodium falciparum-Infected Mouse Models from Structure-Activity Relationship Studies around the Core of Recently Identified Antimalarial Imidazopyridazines” (J Med Chem, 2015).

Key:
[1] = Selectivity index, ratio of IC50 for CHO cells to IC50 for multidrug resistant Plasmodium falciparum K1; format: toxicity, cell-based; settings: hamster, read-out: Ratio IC50
[2] = AUC (0 to 8 hrs) in Plasmodium falciparum 3D7 infected in non-myelodepleted NOD-SCID IL2Rgammanull mouse engrafted with human erythrocytes at 10 mg/kg, po; format: ADME, organism-based; design: time < 8 hr, dose 10 mg/kg, route oral; settings: in vivo
In short: (§1)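 Engrafted NSG (scid IL2Rgc null) mice infected with P. falciparum were given one oral dose per day for four days. Blood was sampled to measure parent and its sulfone metabolite.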

[3] = Drug level in mouse blood at 50 mg/kg, po after 4 hrs; format: ADME, organism-based; settings: read-out: Drug uptake
In short: (§2)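 Snapshot whole-blood levels of parent and its sulfone metabolite at 1, 4 and 24 h after the first 50 mg/kg oral dose. Samples came from the P. berghei-infected efficacy mice, dosed in HPMC suspension vehicle.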

[4] = Cmax in Plasmodium falciparum 3D7 infected in non-myelodepleted NOD-SCID IL2Rgammanull mouse engrafted with human erythrocytes at 0.1 mg/kg, po; format: ADME, organism-based; design: dose 0.1 mg/kg, route oral; settings: in vivo; in short: as §1
Plasmodium berghei [5] = experiment: Antiplasmodial activity against Plasmodium berghei ANKA expressing GFP infected in mouse assessed as means survival days at 50 mg/kg, po qd for 4 days; format: functional
In short: (§3)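 Mice (n = 3) infected with GFP-transfected P. berghei ANKA. Compounds dissolved or suspended in HPMC vehicle (0.5% w/v hydroxypropylmethylcellulose, 0.5% v/v benzyl alcohol, 0.4% v/v Tween 80, 0.9% w/v NaCl in water). Dosed orally 4, 24, 48 and 72 h after infection. Parasitemia read by flow cytometry (detection limit 0.1%). Survival recorded as mean survival time in days.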

[6] = Oral bioavailability in rat at 15 mg/kg; format: ADME, organism-based; settings: in vivo
Rattus norvegicus = experiment: Half life in rat at 5 mg/kg, iv; format: ADME, organism-based; settings: in vivo
Plasmodium berghei [7] = experiment: Antiplasmodial activity against Plasmodium berghei ANKA expressing GFP infected in mouse assessed as means survival days at 3 mg/kg, po qd for 4 days; format: functional; in short: as §3
[8] = Tmax in Plasmodium falciparum 3D7 infected in non-myelodepleted NOD-SCID IL2Rgammanull mouse engrafted with human erythrocytes at 10 mg/kg, po; format: ADME, organism-based; settings: in vivo
In short: (§4)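 Humanized NSG mice infected with P. falciparum received one oral dose per day for 4 consecutive days. Blood was sampled for exposure, with levels of both parent and its main active metabolite measured. Tmax was taken from the blood concentration–time profile after oral dosing.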

Blood [9] = experiment: Drug metabolism in rat blood assessed as 5-(3-(Cyclopropylsulfonyl)phenyl)-3-(4-(methylsulfonyl)-phenyl)pyrazolo[1,5-a]pyridine formation at 20 mg/kg, po and 5 mg/kg, iv by LC-MS/MS analysis; format: ADME, organism-based; settings: in vivo
In short: (§5)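 Metabolites identified by LC-ESI-MS/MS in blood samples from the rat PK study (oral and intravenous dosing).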

[10] = Selectivity index, ratio of IC50 for African green monkey VERO cells to IC50 for multidrug resistant Plasmodium falciparum K1; format: toxicity, cell-based; settings: read-out: Ratio IC50
[11] = Tmax in Plasmodium falciparum 3D7 infected in non-myelodepleted NOD-SCID IL2Rgammanull mouse engrafted with human erythrocytes at 0.1 mg/kg, po; format: ADME, organism-based; settings: in vivo; in short: as §1
Blood [12] = experiment: Drug metabolism in rat blood assessed as metabolite formation from sulfone oxidation on pyrazole at 20 mg/kg, po and 5 mg/kg, iv by LC-MS/MS analysis; format: ADME, organism-based; settings: in vivo; in short: as §5
[13] = Tmax in Plasmodium falciparum 3D7 infected in non-myelodepleted NOD-SCID IL2Rgammanull mouse engrafted with human erythrocytes at 30 mg/kg, po; format: ADME, organism-based; settings: in vivo; in short: as §4
[14] = Selectivity index, ratio of IC50 for CHO cells to IC50 for Plasmodium falciparum NF54; format: toxicity, cell-based; settings: hamster, read-out: Ratio IC50
[15] = Metabolic stability of the compound in mouse liver microsomes assessed as compound remaining at 0.1 uM after 30 mins by LC-MS/MS analysis; format: ADME; settings: 0.5 h
Plasmodium berghei [16] = experiment: Antiplasmodial activity against Plasmodium berghei ANKA expressing GFP infected in mouse assessed as reduction of parasitemia level at 50 mg/kg, po qd for 4 days measured on day 4 post last dose by flow cytometric analysis relative to control; format: functional; design: scale not given: the % may be the effect or the level left
In short: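 Mice (n = 3) infected with GFP-transfected P. berghei ANKA. Test agents were suspended in HPMC vehicle (0.5% w/v hydroxypropylmethylcellulose, 0.5% v/v benzyl alcohol, 0.4% v/v Tween 80, 0.9% w/v NaCl in water). Dosed orally at 4, 24, 48 and 72 h post-infection. Parasitemia read by flow cytometry on day 4 (96 h), detection limit 0.1%. Activity = control-minus-treated mean % parasitemia, relative to control.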

[17] = Drug level in mouse blood at 50 mg/kg, po after 1 hr; format: ADME, organism-based; settings: read-out: Drug uptake; in short: as §2
[18] = Tmax in Plasmodium falciparum 3D7 infected in non-myelodepleted NOD-SCID IL2Rgammanull mouse engrafted with human erythrocytes at 1.5 mg/kg, po; format: ADME, organism-based; settings: in vivo; in short: as §4
Blood [19] = experiment: Drug metabolism in mouse assessed as 5-(3-(Cyclopropylsulfonyl)phenyl)-3-(4-(methylsulfonyl)-phenyl)pyrazolo[1,5-a]pyridine level in blood at 50 mg/kg, po after 1 hr; format: ADME, organism-based; settings: in vivo, read-out: Drug metabolism; in short: as §2
Blood [20] = experiment: Drug metabolism in mouse assessed as 5-(3-(Cyclopropylsulfonyl)phenyl)-3-(4-(methylsulfonyl)-phenyl)pyrazolo[1,5-a]pyridine level in blood at 50 mg/kg, po after 4 hrs; format: ADME, organism-based; settings: in vivo; in short: as §2
[21] = AUC (0 to 8 hrs) in Plasmodium falciparum 3D7 infected in non-myelodepleted NOD-SCID IL2Rgammanull mouse engrafted with human erythrocytes at 1.5 mg/kg, po; format: ADME, organism-based; design: dose 1.5 mg/kg, time < 8 hr, route oral; settings: in vivo; in short: as §1
Plasmodium falciparum [22] = experiment: Antiplasmodial activity against Plasmodium falciparum 3D7 infected in po dosed non-myelodepleted NOD-SCID IL2Rgammanull mouse engrafted with human erythrocytes assessed as reduction of parasitemia level administered qd for 4 days; format: functional; settings: 3D7, po, 96 h
In short: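 P. falciparum-infected engrafted NSG mice were dosed orally once daily for four consecutive days. Blood parasitemia was monitored, and a 90% effective dose was derived along with the blood exposure at that dose.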

[23] = Selectivity index, ratio of IC50 for African green monkey VERO cells to IC50 for Plasmodium falciparum NF54; format: toxicity, cell-based; settings: read-out: Ratio IC50
[24] = AUC (0 to 8 hrs) in Plasmodium falciparum 3D7 infected in non-myelodepleted NOD-SCID IL2Rgammanull mouse engrafted with human erythrocytes at 0.5 mg/kg, po; format: ADME, organism-based; design: dose 0.5 mg/kg, time < 8 hr, route oral; settings: in vivo; in short: as §1
Liver microsome = experiment: Drug metabolism in rat liver microsomes assessed as 5-(3-(Cyclopropylsulfonyl)phenyl)-3-(4-(methylsulfonyl)-phenyl)pyrazolo[1,5-a]pyridine formation at 10 uM after 1 hr by LC-MS/MS analysis; format: ADME
In short: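 Metabolites identified by LC-ESI-MS/MS after in vitro incubation with rat liver microsomes.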

[25] = Drug level in mouse blood at 50 mg/kg, po after 24 hrs; format: ADME, organism-based; settings: blood, read-out: Drug uptake; in short: as §2
Plasmodium falciparum [26] = experiment: Antiplasmodial activity against drug sensitive Plasmodium falciparum NF54 infected in human erythrocytes after 48 hrs by [3H]-hypoxanthine incorporation assay; format: functional, organism-based
Plasmodium berghei [27] = experiment: Antiplasmodial activity against Plasmodium berghei ANKA expressing GFP infected in mouse assessed as means survival days at 10 mg/kg, po qd for 4 days; format: functional; in short: as §3
[28] = AUC (0 to 23 hrs) in Plasmodium falciparum 3D7 infected in non-myelodepleted NOD-SCID IL2Rgammanull mouse engrafted with human erythrocytes at 30 mg/kg, po; format: ADME, organism-based; design: dose 30 mg/kg, time < 23 hr, route oral; settings: in vivo; in short: as §1
[29] = Cmax in Plasmodium falciparum 3D7 infected in non-myelodepleted NOD-SCID IL2Rgammanull mouse engrafted with human erythrocytes at 0.5 mg/kg, po; format: ADME, organism-based; design: dose 0.5 mg/kg, route oral; settings: in vivo; in short: as §1

C[S+]([O-])c1ccc(-c2cnn3ccc(-c4cccc(S(=O)(=O)C5CC5)c4)cc23)cc1 (stereo unspecified)
selectivity ratio [1]: > 1000 | AUC(0-t) at 8 h [2]: 293 ng·h/mL | concentration at 4 h [3]: 1780 nM | Cmax [4]: 2 ng/mL | MSD (Plasmodium berghei [5]): >30 days | bioavailability [6]: 14% | t1/2 (Rattus norvegicus): 2.7 h | MSD (Plasmodium berghei [7]): 7 days | Tmax [8]: 2 h | Drug metabolism (Blood [9]): metabolite_detected | selectivity ratio [10]: > 1000 | Tmax [11]: 0.25 h | Drug metabolism (Blood [12]): metabolite_detected | Tmax [13]: 6 h | selectivity ratio [14]: > 1000 | Stability [15]: Stable | Activity (Plasmodium berghei [16]): 99.8% | concentration at 1 h [17]: 2960 nM | Tmax [18]: 0.5 h | concentration (Blood [19]): 7900 nM | Drug metabolism (Blood [20]): 10.3 µM | AUC(0-t) at 8 h [21]: 40.5 ng·h/mL | ED90 (Plasmodium falciparum [22]): 0.5 mg/kg | selectivity ratio [23]: > 1000 | AUC(0-t) at 8 h [24]: 12.1 ng·h/mL | Drug metabolism (Liver microsome): metabolite_detected | concentration at 24 h [25]: 30 nM | IC50 (Plasmodium falciparum [26]): 6 nM | MSD (Plasmodium berghei [27]): 8 days | AUC(0-t) at 23 h [28]: 1240 ng·h/mL | Cmax [29]: 4 ng/mL
